In general, pIC50 refers to the IC50 on a negative log10 scale, so that one unit is a factor of ten. The low end stands for a high IC50, the high end for a low IC50. As usually defined, the IC50 is the point on the concentration scale where inhibition reaches its midpoint. The low end stands for greater potency in that assay, the high end for weaker potency in that assay. For orientation: GI50 means the concentration at which growth is held to half of that of the control. The term inhibition denotes the change of the read-out against control, counted positive when it falls. High values mean a response far below the control, low ones a response near the control.

Structures are written as SMILES. pIC50: −log10 of the molar value.

Consider 6 compounds from ChEMBL document CHEMBL1132166, “Synthesis and biological evaluation of dihydrobenzofuran lignans and related compounds as potential antitumor agents that inhibit tubulin polymerization” (J Med Chem, 1999).

Experiment [1] addresses T1, Tubulin (Bos taurus, UniProt Q6B856+Q862L2+Q862F3). Put plainly: (§1) Inhibitory activity against purified bovine brain tubulin. An outline of the steps:
(§2)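 Tubulin assembly: drug and tubulin were preincubated in glutamate for 15 min at 30 °C, then chilled on ice. GTP was added and assembly started by a 0→30 °C jump in a recording spectrophotometer. After 20 min, mixtures were chilled to 0 °C to confirm reversibility. IC50 was taken from inhibition of the extent of assembly across a drug concentration series (n = 3, SD).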

Experiment [2] addresses T1, Tubulin. Described as §1. It is filed as functional. The gist of the method:
as §2

Experiment [3] has as its system HL-60. In words: Inhibitory activity against HL 60 cells. As to conditions: Homo sapiens. It is filed as functional, cell-based. The gist of the method:
(§3)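 HL-60 human leukemia cells were grown for 24 h with compound. Growth was measured as the increase in cell number from time zero, and the IC50 was taken from that growth. Mitotic arrest was scored as the fraction of cells with condensed chromosomes after 24 h at 10 µM.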

In experiment [4] the test system is Panel (Carcinoma cell lines). Put plainly: The molar drug concentration required for 50% growth inhibition. It is filed as functional. As to conditions: Homo sapiens. An outline of the steps: (§4)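 NCI in vitro human tumor cell line screening panel; each compound tested at a minimum of five concentrations at 10-fold dilutions, highest 100 µM, over a 48 h assay. GI50 is the molar concentration giving 50% growth inhibition. TGI and LC50 were also derived, and the average log GI50 was taken across all lines tested.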

Experiment [5] has as its target Tubulin alpha chain (Sus scrofa) (UniProt P02550). Conditions: Homo sapiens; 5.0 uM.
Experiment [6] has the same target. As to conditions: Homo sapiens; 1.0 uM.
Experiment [7] has as its system Panel (Carcinoma cell lines). In words: Average log GI50 value against a panel of human cancer cell lines. Format: functional. An outline of the steps:
as §4

For a further experiment, the system named is CCRF-CEM. Put plainly: Growth inhibitory activity determined against CCRF-CEM leukemia cell line. It is filed as functional. As to conditions: Homo sapiens. The gist of the method:
as §4

The next experiment deals with MDA-MB-231. Put plainly: Growth inhibitory activity determined against MDA-MB-231/ATCC breast cancer cell line. As to conditions: Homo sapiens. Format: functional. The gist of the method:
as §4

A further experiment has as its system MOLT-4. Put plainly: Growth inhibitory activity determined against MOLT-4 leukemia cell line. Format: functional. Conditions: Homo sapiens. The gist of the method:
as §4

A further experiment has as its system BT-549. In words: Cytotoxicity against BT-549 breast cancer cell line. As to conditions: Homo sapiens. It is filed as functional. An outline of the steps: as §4
For the next experiment, the system named is SR. Put plainly: Growth inhibitory activity determined against SR leukemia cell line. As to conditions: Homo sapiens. Format: functional. The gist of the method: as §4
The test system of a further experiment is MDA-MB-4. In words: Cytotoxicity against MDA-MB-435 breast cancer cell line. Format: functional. Conditions: Homo sapiens. An outline of the steps: as §4
In a further experiment the test system is MDA-N. Put plainly: Cytotoxicity against MDA-N breast cancer cell line. As to conditions: Homo sapiens. Format: functional. The gist of the method:
as §4

Experiment [8] deals with MCF7. In words: Growth inhibitory activity determined against MCF-7 breast cancer cell line. Format: functional. As to conditions: Homo sapiens. The gist of the method:
as §4

Experiment [9] deals with MCF7. Put plainly: Growth inhibitory activity determined against MCF-7/ADR-RES breast cancer cell line. It is filed as functional. As to conditions: Homo sapiens. The gist of the method:
as §4

In the next experiment the test system is Hs-578T. Put plainly: Growth inhibitory activity determined against HS 578 T breast cancer cell line. It is filed as functional. Conditions: Homo sapiens. The gist of the method:
as §4

Experiment [10] relates to HL-60. In words: Compound was evaluated for its effect on the growth of HL 60 human leukemia cells. It is filed as functional, cell-based. The gist of the method:
as §3

Another experiment concerns RPMI-8226. In words: Growth inhibitory activity determined against RPMI-8226 leukemia cell line. Format: functional. As to conditions: Homo sapiens. The gist of the method:
as §4

Sequence of Tubulin alpha chain (Sus scrofa) (P02550 whole entry, looked up): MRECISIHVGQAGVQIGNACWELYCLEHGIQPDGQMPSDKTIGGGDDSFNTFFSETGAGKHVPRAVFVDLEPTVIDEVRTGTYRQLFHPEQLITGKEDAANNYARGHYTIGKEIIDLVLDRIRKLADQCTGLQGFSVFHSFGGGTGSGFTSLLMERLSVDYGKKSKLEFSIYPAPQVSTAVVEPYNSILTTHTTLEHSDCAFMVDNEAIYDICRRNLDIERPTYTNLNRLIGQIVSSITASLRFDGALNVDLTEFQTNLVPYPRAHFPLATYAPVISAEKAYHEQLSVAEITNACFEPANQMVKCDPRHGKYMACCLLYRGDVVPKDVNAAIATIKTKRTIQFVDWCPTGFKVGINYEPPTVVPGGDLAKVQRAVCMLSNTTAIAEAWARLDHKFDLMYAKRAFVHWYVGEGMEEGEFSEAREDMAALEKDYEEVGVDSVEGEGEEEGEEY

Turning to `COC(=O)/C=C/c1cc(OC)c2c(c1)[C@@H](C(=O)OC)[C@H](c1ccc(OC)c(OC)c1)O2`, the pIC50 against Tubulin [1] is less than 4.40; with HL-60 [3], 7.10. On Tubulin [2], this compound returned an IC50 greater than 40000 nM. This compound also showed a GI50 in experiment [4] of 5100 nM.
As to `COC(=O)/C=C/c1cc(OC)c2c(c1)[C@@H](C(=O)OC)[C@H](c1ccc(O)c(OC)c1)O2`, the IC50 against Tubulin [2] is greater than 40000 nM. Besides, in experiment [4], the GI50 stood at 3300 nM.
`COc1ccc(/C=C\c2cc(OC)c(OC)c(OC)c2)cc1O`: the inhibition in experiment [5] is 100%; in experiment [6], 88%.
Consider `OCCCc1cc(O)c2c(c1)[C@@H](CO)[C@H](c1ccc(O)c(O)c1)O2`, for which, in [7], the “log GI50” value is -4.01.
In the case of `COC(=O)CCc1cc(O)c2c(c1)[C@@H](C(=O)OC)[C@H](c1ccc(O)c(O)c1)O2`, the “log GI50” value in [7] is recorded as -4.97.
Regarding `COC(=O)/C=C/c1cc(O)c2c(c1)[C@@H](C(=O)OC)[C@H](c1ccc(O)c(O)c1)O2`, the GI50 in the experiment on CCRF-CEM is 33 nM; in the experiment with MDA-MB-231 it was 50 nM; in the experiment with MOLT-4 it was 81 nM; in the experiment with BT-549 it was less than 10 nM; with SR, 69 nM; with MDA-MB-4 it was less than 10 nM. The GI50 in the experiment with MDA-N was less than 10 nM; in experiment [7] it was 288 nM; in the experiment with MCF7 [8] it was 29 nM; in the experiment on MCF7 [9], 54 nM; in the experiment with Hs-578T, 45 nM; in the experiment with RPMI-8226 it was 55 nM. In experiment [4], this compound had a GI50 of 300 nM. The same compound gave a pIC50 with HL-60 [10] of 6.70.
